Laboratory results reported in ChEMBL document CHEMBL1121740, “2-l-Rhamnopyranosyl[1,2,4]triazolo[1,5-a]pyridine. 4' and 3' Oxidation products. Synthesis and structure-activity relationships” (J Med Chem, 1981).
Converted amounts (≈) assume the structure as drawn.

Experiments:
[1] = Cytotoxicity at 100 ug/mL against normal mouse fibroblasts (C3H cells) cells; type: cell-based
Summary of the method: (§1)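 Colony-forming (plating efficiency) assay. 200 C3H or S+L- 3T3 FL cells per well, grown in McCoy's 5a with 10% heat-inactivated FCS. Various product concentrations are added 24 h after seeding. Colonies are stained with May Grunwald Giemsa and counted on day +9. Percent colony formation is taken relative to untreated control cells, set as 100% plating efficiency.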

[2] = Cytotoxicity at 250 ug/mL against normal mouse fibroblasts (C3H cells) cells; type: cell-based; summary of the method: as §1
[3] = Cytotoxicity at 50 ug/mL against normal mouse fibroblasts (C3H cells) cells; type: cell-based; summary of the method: as §1
[4] = Percent inhibition at 100 ug/mL for focus formation on day +10, using MSV assay on C3H cells without the addition of helper virus; type: functional; conditions: Mus musculus
Summary of the method: (§2)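 MSV focus assay on C3H cells. 8 × 10⁴ cells are seeded per 60-mm dish and pretreated 24 h later with 20 µg/mL DEAE-dextran. Cells are infected with diluted MSV alone or MSV plus MuLV helper, with adsorption for 30 min at 37 °C. Filtered aqueous compound, diluted in medium, is added right after infection. Foci are counted on days 5 and 10. MSV titer was 7×10⁶.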

[5] = Percent inhibition at 100 ug/mL for focus formation on day +5, using MSV assay on C3H cells with optimal amount of helper virus; type: functional; conditions: Mus musculus; summary of the method: as §2
[6] = Percent inhibition at 30 ug/mL for focus formation on day +5, using MSV assay on C3H cells without the addition of helper virus; type: functional; conditions: Mus musculus; summary of the method: as §2
[7] = Percent inhibition at 30 ug/mL for focus formation on day +10, using MSV assay on C3H cells without the addition of helper virus; type: functional; conditions: Mus musculus; summary of the method: as §2
[8] = Percent inhibition at 30 ug/mL for focus formation on day +5, using MSV assay on C3H cells with optimal amount of helper virus; type: functional; conditions: Mus musculus; summary of the method: as §2
[9] = Percent inhibition at 50 ug/mL for focus formation on day +10, using MSV assay on C3H cells without the addition of helper virus; type: functional; conditions: Mus musculus; summary of the method: as §2
[10] = Percent inhibition at 50 ug/mL for focus formation on day +5, using MSV assay on C3H cells with optimal amount of helper virus; type: functional; conditions: Mus musculus; summary of the method: as §2
[11] = Percent inhibition at 50 ug/mL for focus formation on day +5, using MSV assay on C3H cells without the addition of helper virus; type: functional; conditions: Mus musculus; summary of the method: as §2
[12] = Toxic effect on C3H cell colony formation; type: toxicity, cell-based; conditions: mouse, C3H cells; read-out: TD50 (the source's name); summary of the method: as §1
Murine leukemia virus = test: Inhibitory dose against MSV titer in the absence of Murine leukemia virus on day +10; type: functional, Mus musculus; conditions: read-out: ID50 (the source's name); summary of the method: as §2
[13] = Cytotoxicity at 250 ug/mL against MSV transformed (S+L-cells) cells; type: cell-based; conditions: mouse; summary of the method: as §1
[14] = Cytotoxicity at 50 ug/mL against MSV transformed (S+L-cells) cells; type: cell-based; conditions: mouse; summary of the method: as §1
[15] = Inhibitory action of Murine leukemia virus titer on S+L-cell in presence of the compound; type: functional; conditions: Mus musculus; read-out: ID50 (the source's name)
[16] = Percent inhibition at 100 ug/mL for focus formation using MLV assay on S+L- cells; type: functional; conditions: Mus musculus
[17] = Percent inhibition at 30 ug/mL for focus formation using MLV assay on S+L- cells; type: functional; conditions: Mus musculus
[18] = Percent inhibition at 50 ug/mL for focus formation using MLV assay on S+L- cells; type: functional; conditions: Mus musculus
[19] = Toxic effect on S+L- cell colony formation; type: toxicity; conditions: mouse, S+L- cells; read-out: TD50 (the source's name)
Summary of the method: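 S+L- (MSV-transformed 3T3 FL) cells grown in McCoy's 5a with 10% heat-inactivated fetal calf serum and antibiotics. Plating efficiency assay: 200 cells seeded per 35-mm well; product added at various concentrations 24 h after seeding. Colonies stained with May Grunwald Giemsa and counted on day +9. Colony formation expressed relative to untreated controls taken as 100% plating efficiency.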

[20] = Percent inhibition at 100 ug/mL for focus formation on day +5, using MSV assay on C3H cells without the addition of helper virus; type: functional; conditions: Mus musculus; summary of the method: as §2
[21] = Cytotoxicity at 100 ug/mL against MSV transformed (S+L-cells) cells; type: cell-based; conditions: mouse; summary of the method: as §1
[22] = Percent inhibition at 2.5 ug/mL for focus formation on day +5, using MSV assay on C3H cells with optimal amount of helper virus; type: functional; conditions: Mus musculus; summary of the method: as §2
[23] = Percent inhibition at 5 ug/mL for focus formation on day +5, using MSV assay on C3H cells with optimal amount of helper virus; type: functional; conditions: Mus musculus; summary of the method: as §2
[24] = Cytotoxicity at 10 ug/mL against MSV transformed (S+L-cells) cells; type: cell-based; conditions: mouse; summary of the method: as §1
[25] = Cytotoxicity at 5 ug/mL against MSV transformed (S+L-cells) cells; type: cell-based; conditions: mouse; summary of the method: as §1
[26] = Percent inhibition at 200 ug/mL for focus formation on day +10, using MSV assay on C3H cells without the addition of helper virus; type: functional; conditions: Mus musculus; summary of the method: as §2
[27] = Percent inhibition at 200 ug/mL for focus formation on day +5, using MSV assay on C3H cells with optimal amount of helper virus; type: functional; conditions: Mus musculus; summary of the method: as §2
[28] = Percent inhibition at 200 ug/mL for focus formation on day +5, using MSV assay on C3H cells without the addition of helper virus; type: functional; conditions: Mus musculus; summary of the method: as §2
[29] = Percent inhibition at 200 ug/mL for focus formation using MLV assay on S+L- cells; type: functional; conditions: Mus musculus

CC1OC(c2nc3c([N+](=O)[O-])cccn3n2)C(O)C(O)C1=O (stereo not given)
Colony formation [1]: 76% | Colony formation [2]: 21% | Colony formation [3]: 109% | inhibition at 100 µg/mL [4]: 42% | inhibition at 100 µg/mL [5]: 78% | inhibition at 30 µg/mL [6]: 35% | inhibition at 30 µg/mL [7]: 0% | inhibition at 30 µg/mL [8]: 31% | inhibition at 50 µg/mL [9]: 14% | inhibition at 50 µg/mL [10]: 46% | inhibition at 50 µg/mL [11]: 54% | CC50 [12]: 150 µg/mL (≈ 487 µM) | IC50 (Murine leukemia virus): 145 µg/mL (≈ 470 µM) | Colony formation [13]: 0% | Colony formation [14]: 81% | IC50 [15]: 43 µg/mL | inhibition at 100 µg/mL [16]: 80% | inhibition at 30 µg/mL [17]: 35% | inhibition at 50 µg/mL [18]: 55% | CC50 [19]: 73 µg/mL (≈ 237 µM) | inhibition at 100 µg/mL [20]: 67% | Colony formation [21]: 25%

O=[N+]([O-])c1cccn2nc([C@@H]3O[C@H](CO)[C@@H](O)[C@H]3O)nc12
inhibition at 2.5 µg/mL [22]: 47% | inhibition at 5 µg/mL [23]: 62% | Colony formation [24]: 46% | Colony formation [25]: 79.6%

CC1OC(c2nc3c(N)cccn3n2)C(O)C(O)C1O (stereo not given)
Colony formation [1]: 115% | Colony formation [2]: 108% | inhibition at 200 µg/mL [26]: 0% | inhibition at 200 µg/mL [27]: 11% | inhibition at 200 µg/mL [28]: 0% | Colony formation [13]: 94% | IC50 [15]: 200 µg/mL | inhibition at 200 µg/mL [29]: 50% | Colony formation [21]: 83%
